Measured values published in ChEMBL document CHEMBL3244385, “Antitumor anthracycline antibiotics. Structure-activity and structure-cardiotoxicity relationships of rubidazone analogues” (J Med Chem, 1978).

Key:
Calf thymus DNA = test: Binding affinity to calf thymus DNA assessed as change in melting temperature at 5 uM by spectrophotometer analysis; assay type: nucleic-acid assay; details: Bos taurus
Procedure, shortened: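 Drug dissolved in Me2SO, diluted with buffer, then mixed with calf thymus DNA. Final mix: 0.01 M phosphate pH 7, 5×10^-5 M DNA, 5×10^-6 M drug, 10^-5 M EDTA, 5% Me2SO. Absorbance at 259 nm recorded every 30 s while heating at 18 °C/h. Tm is the midpoint of the corrected curve; the shift is taken against DNA alone.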

[1] = Half life in 0.01 M phosphate buffer at 10 uM at pH 7.4 at 50 degC; assay type: physicochemical
Procedure, shortened: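 Drug at 1×10^-5 M in 0.01 M phosphate, pH 7.4, 50 °C, no DNA. Absorbance followed continuously for 3 h at a drug-specific wavelength (345 or 259 nm). Buffer baseline subtracted. Data fit to A = ΣA0 + c·e^(-kt), with ΣA0 the absorbance of daunorubicin plus the […], and t1/2 derived from the fit.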

L1210 [2] = test: Inhibition of DNA synthesis in mouse L1210 cells; assay type: functional; details: read-out: ED50 (the source's name)
L1210 [3] = test: Inhibition of RNA synthesis in mouse L1210 cells; assay type: functional; details: read-out: ED50 (the source's name)
[4] = Partition coefficient, log P of the compound; assay type: physicochemical; details: octanol/water
[5] = Dissociation constant, pKa of Ar-COOH group of the compound; assay type: physicochemical
P388 [6] = test: In vivo antitumor activity against mouse P388 cells allografted in BDF/CDF mouse assessed as host survival time at 16 mg/kg, ip administered on days 1 to 9 relative to control; assay type: functional; details: route intraperitoneal
Procedure, shortened: (§1)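 P-388 lymphocytic leukemia, 10⁶ cells injected ip into BDF or CDF mice on day 0; drug given ip daily on days 1-9 at the stated dose. Read-out T/C: average survival time of treated mice as percent of untreated controls. Assays run by NCI Drug Research and Development Program.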

P388 [7] = test: In vivo antitumor activity against mouse P388 cells allografted in BDF/CDF mouse assessed as host survival time at 8 mg/kg, ip administered on days 1 to 9 relative to control; assay type: functional; details: route intraperitoneal; procedure, shortened: as §1
P388 [8] = test: In vivo antitumor activity against mouse P388 cells allografted in BDF/CDF mouse assessed as host survival time at 4 mg/kg, ip administered on days 1 to 9 relative to control; assay type: functional; details: route intraperitoneal; procedure, shortened: as §1
P388 [9] = test: In vivo antitumor activity against mouse P388 cells allografted in BDF/CDF mouse assessed as host survival time at 2 mg/kg, ip administered on days 1 to 9 relative to control; assay type: functional; details: route intraperitoneal; procedure, shortened: as §1
P388 [10] = test: In vivo antitumor activity against mouse P388 cells allografted in BDF/CDF mouse assessed as host survival time at 1 mg/kg, ip administered on days 1 to 9 relative to control; assay type: functional; details: route intraperitoneal; procedure, shortened: as §1
P388 [11] = test: In vivo antitumor activity against mouse P388 cells allografted in BDF/CDF mouse assessed as host survival time at 0.5 mg/kg, ip administered on days 1 to 9 relative to control; assay type: functional; details: route intraperitoneal; procedure, shortened: as §1
P388 [12] = test: In vivo antitumor activity against mouse P388 cells allografted in BDF/CDF mouse assessed as host survival time at 0.25 mg/kg, ip administered on days 1 to 9 relative to control; assay type: functional; details: route intraperitoneal; procedure, shortened: as §1
P388 [13] = test: In vivo antitumor activity against mouse P388 cells allografted in BDF/CDF mouse assessed as host survival time at 0.125 mg/kg, ip administered on days 1 to 9 relative to control; assay type: functional; details: route intraperitoneal; procedure, shortened: as §1
Rattus norvegicus [14] = species on record: Rattus norvegicus; test: Cardiotoxicity in rat ECG model; details: in vivo
Rattus norvegicus [15] = species on record: Rattus norvegicus; test: Cardiotoxicity in rat ECG model relative to adriamycin; details: in vivo

| Compound | ΔTm (Calf thymus DNA) [°C] | half-life at 10 µM [1] [h] | EC50 (L1210 [2]) [nM] | EC50 (L1210 [3]) [nM] | logP [4] | pKa [5] | T/C (P388 [6]) [%] | T/C (P388 [7]) [%] | T/C (P388 [8]) [%] | T/C (P388 [9]) [%] | T/C (P388 [10]) [%] | T/C (P388 [11]) [%] | T/C (P388 [12]) [%] | T/C (P388 [13]) [%] | MCCD (Rattus norvegicus [14]) | Ratio (Rattus norvegicus [15]) |
| --- | --- | --- | --- | --- | --- | --- | --- | --- | --- | --- | --- | --- | --- | --- | --- | --- |
| COc1cccc2c1C(=O)c1c(O)c3c(c(O)c1C2=O)C[C@@](O)(/C(C)=N/NC(=O)c1ccc(N(C)C)cc1)C[C@@H]3O[C@H]1C[C@H](N)[C@H](O)[C@H](C)O1.Cl | 10.7 | 9.23 | 2600 | 2500 | 1.22 | 4.97 | 89 | 136 | 172 | 181 | 154 | 154 | 111 | 94 | 12 mg/kg | 0.8 |
| COc1cccc2c1C(=O)c1c(O)c3c(c(O)c1C2=O)C[C@@](O)(/C(C)=N/NC(=O)c1ccc(-c2ccccc2)cc1)C[C@@H]3O[C@H]1C[C@H](N)[C@H](O)[C@H](C)O1.Cl | 10.3 |  | 1900 | 1000 | 3 | 3.97 | 63 | 98 | 190 | 163 | 157 | 138 | 134 | 107 | 40 mg/kg | 2.8 |
| COc1cccc2c1C(=O)c1c(O)c3c(c(O)c1C2=O)C[C@@](O)(/C(CO)=N/NC(=O)c1ccc(Cl)c(Cl)c1)C[C@@H]3O[C@H]1C[C@H](N)[C@H](O)[C@H](C)O1.Cl | 5.3 |  | 6600 | 3600 | 1.94 | 3.62 | 72 | 109 | 202 | 154 | 172 | 143 | 125 | 116 | 20 mg/kg | 1.4 |
| COc1cccc2c1C(=O)c1c(O)c3c(c(O)c1C2=O)C[C@@](O)(C(C)=O)C[C@@H]3O[C@H]1C[C@H](N)[C@H](O)[C@H](C)O1 [DAUNORUBICIN] |  |  | 480 | 230 | 0.82 |  |  |  | 83 | 112 | 162 | 167 | 152 |  | 14 mg/kg | 1.3 |
| COc1ccc(C(=O)N/N=C(\C)[C@]2(O)Cc3c(O)c4c(c(O)c3[C@@H](O[C@H]3C[C@H](N)[C@H](O)[C@H](C)O3)C2)C(=O)c2c(OC)cccc2C4=O)cc1.Cl | 10.9 |  | 3100 | 1600 | 1.02 | 4.47 | 59 | 183 | 211 | 174 | 158 | 136 | 129 | 119 | 24 mg/kg | 1.8 |
| CCCCOc1ccc(C(=O)N/N=C(\C)[C@]2(O)Cc3c(O)c4c(c(O)c3[C@@H](O[C@H]3C[C@H](N)[C@H](O)[C@H](C)O3)C2)C(=O)c2c(OC)cccc2C4=O)cc1.Cl | 10.2 |  | 3200 | 1400 | 2.65 | 4.23 | 54 | 72 | 127 | 179 | 152 | 151 | 143 | 115 | >= 48 mg kg-1 | >= 3.4 |
| COc1cccc2c1C(=O)c1c(O)c3c(c(O)c1C2=O)C[C@@](O)(/C(C)=N/NC(=O)c1ccc(Cl)c(Cl)c1)C[C@@H]3O[C@H]1C[C@H](N)[C@H](O)[C@H](C)O1.Cl | 11 |  | 2100 | 1700 | 2.46 | 3.62 | 54 | 81 | 163 | 175 | 166 | 157 | 137 | 117 | 40 mg/kg | 2.8 |
| CCc1ccc(C(=O)N/N=C(\C)[C@]2(O)Cc3c(O)c4c(c(O)c3[C@@H](O[C@H]3C[C@H](N)[C@H](O)[C@H](C)O3)C2)C(=O)c2c(OC)cccc2C4=O)cc1.Cl | 10.5 |  | 2600 | 1100 | 2.06 | 4.35 | 68 | 93 | 175 | 175 | 154 | 148 | 139 | 111 | 20 mg/kg | 1.5 |
| COc1cccc2c1C(=O)c1c(O)c3c(c(O)c1C2=O)C[C@@](O)(/C(C)=N/NC(=O)c1cccc([N+](=O)[O-])c1)C[C@@H]3O[C@H]1C[C@H](N)[C@H](O)[C@H](C)O1.Cl | 10.5 |  | 3200 | 2300 | 0.76 | 3.46 | 72 | 202 | 190 | 172 | 146 | 130 | 130 | 125 | 32 mg/kg | 2.3 |
| COc1cccc2c1C(=O)c1c(O)c3c(c(O)c1C2=O)C[C@@](O)(C(=O)CO)C[C@@H]3O[C@H]1C[C@H](N)[C@H](O)[C@H](C)O1.Cl [DOXORUBICIN HYDROCHLORIDE] | 13.4 |  | 1500 | 670 | 0.3 |  |  |  | 77 | 149 | 193 | 187 | 170 |  | 11 mg/kg | 1 |
| COc1cccc2c1C(=O)c1c(O)c3c(c(O)c1C2=O)C[C@@](O)(/C(C)=N/NC(=O)c1ccc(O)cc1)C[C@@H]3O[C@H]1C[C@H](N)[C@H](O)[C@H](C)O1.Cl | 11.5 |  | 3600 | 1900 | 0.37 | 4.52 | 111 | 181 | 161 | 160 | 145 | 157 | 111 | 115 | 20 mg/kg | 1.5 |
| COc1cccc2c1C(=O)c1c(O)c3c(c(O)c1C2=O)C[C@@](O)(/C(CO)=N/NC(=O)c1ccccc1)C[C@@H]3O[C@H]1C[C@H](N)[C@H](O)[C@H](C)O1.Cl | 8.9 |  | 14000 | 8800 | 0.52 | 4.19 | 128 | 201 | 172 | 154 | 154 | 126 | 99 | 103 | 32 mg/kg | 2.4 |
| COc1cccc2c1C(=O)c1c(O)c3c(c(O)c1C2=O)C[C@@](O)(/C(C)=N/NC(=O)c1ccccc1)C[C@@H]3O[C@H]1C[C@H](N)[C@H](O)[C@H](C)O1.Cl [ZORUBICIN HYDROCHLORIDE] | 11.7 | 5.4 | 2200 | 1200 | 1.04 | 4.19 | 112 | 164 | 192 | 170 | 152 | 140 | 133 |  | 24 mg/kg | 1.8 |
